Data from ChEMBL document CHEMBL3774372, “Design, physico-chemical properties and biological evaluation of some new N-[(phenoxy)alkyl]- and N-{2-[2-(phenoxy)ethoxy]ethyl}aminoalkanols as anticonvulsant agents” (Bioorg Med Chem, 2016).
Activity calls are given as the source filed them.

system: Mus musculus; experiment: Anticonvulsant activity in mouse assessed as protection against maximal electric shock-induced seizures at 30 mg/kg, ip measured after 0.5 hrs; type: functional, organism-based; settings: not given
Outline: (§1)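 Mice dosed ip with suspension in 0.5% methylcellulose; maximal electroshock applied at the listed time after dosing. Protection = abolition of hindlimb tonic extension component of seizure; reported as animals protected/animals tested.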

| SMILES | Activity |
| --- | --- |
| Cc1cccc(OCCCNC(C)CO)c1C (centres undefined) | inactive |
| Cc1cccc(OCCNC(C)CO)c1C (centres undefined) | inactive |
| Cc1cccc(C)c1OCCOCCN1CCC(O)CC1 | inactive |
| CCC(CO)NCCCOc1cccc(C)c1C (centres undefined) | inactive |

system: Mus musculus; experiment: Anticonvulsant activity in mouse assessed as protection against maximal electric shock-induced seizures at 30 mg/kg, ip measured after 4 hrs; type: functional, organism-based; settings: not given; outline: as §1

| SMILES | Activity |
| --- | --- |
| Cc1cccc(OCCCNC(C)CO)c1C (centres undefined) | inactive |
| Cc1cccc(OCCNC(C)CO)c1C (centres undefined) | inactive |
| Cc1cccc(C)c1OCCOCCN1CCC(O)CC1 | inactive |
| CCC(CO)NCCCOc1cccc(C)c1C (centres undefined) | inactive |

system: Mus musculus; experiment: Anticonvulsant activity in mouse assessed as protection against maximal electric shock-induced seizures at 100 mg/kg, ip measured after 0.5 hrs; type: functional, organism-based; settings: not given; outline: as §1

| SMILES | Activity |
| --- | --- |
| Cc1cccc(OCCCNC(C)CO)c1C (centres undefined) | Active |
| Cc1cccc(OCCNC(C)CO)c1C (centres undefined) | Active |
| CCC(CO)NCCCOc1cccc(C)c1C (centres undefined) | Active |

system: Mus musculus; experiment: Anticonvulsant activity in mouse assessed as protection against maximal electric shock-induced seizures at 100 mg/kg, ip measured after 4 hrs; type: functional, organism-based; settings: not given; outline: as §1

| SMILES | Activity |
| --- | --- |
| Cc1cccc(OCCCNC(C)CO)c1C (centres undefined) | inactive |
| Cc1cccc(OCCNC(C)CO)c1C (centres undefined) | inactive |
| Cc1cccc(C)c1OCCOCCN1CCC(O)CC1 | inactive |
| CCC(CO)NCCCOc1cccc(C)c1C (centres undefined) | inactive |

system: Mus musculus; experiment: Anticonvulsant activity in mouse assessed as protection against subcutaneous pentylenetetrazol-induced seizures at 30 mg/kg, ip measured after 0.5 hrs; type: functional, organism-based; settings: not given
Outline: (§2)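 Mice dosed ip as 0.5% methylcellulose suspension; pentylenetetrazole 85 mg/kg in 0.9% NaCl injected subcutaneously into posterior midline, animals watched at least 30 min. Protection = no threshold seizure (single clonic spasm episode lasting ≥5 s); scored protected/tested.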

| SMILES | Activity |
| --- | --- |
| Cc1cccc(OCCCNC(C)CO)c1C (centres undefined) | inactive |
| Cc1cccc(OCCNC(C)CO)c1C (centres undefined) | inactive |
| Cc1cccc(C)c1OCCOCCN1CCC(O)CC1 | inactive |
| CCC(CO)NCCCOc1cccc(C)c1C (centres undefined) | inactive |

system: Mus musculus; experiment: Anticonvulsant activity in mouse assessed as protection against subcutaneous pentylenetetrazol-induced seizures at 100 mg/kg, ip measured after 0.5 hrs; type: functional, organism-based; settings: not given; outline: as §2

| SMILES | Activity |
| --- | --- |
| Cc1cccc(OCCCNC(C)CO)c1C (centres undefined) | inactive |
| Cc1cccc(OCCNC(C)CO)c1C (centres undefined) | inactive |
| CCC(CO)NCCCOc1cccc(C)c1C (centres undefined) | inactive |

system: Mus musculus; experiment: Anticonvulsant activity in mouse assessed as protection against subcutaneous pentylenetetrazol-induced seizures at 30 mg/kg, ip measured after 4 hrs; type: functional, organism-based; settings: not given; outline: as §2

| SMILES | Activity |
| --- | --- |
| Cc1cccc(OCCCNC(C)CO)c1C (centres undefined) | inactive |
| Cc1cccc(OCCNC(C)CO)c1C (centres undefined) | inactive |
| Cc1cccc(C)c1OCCOCCN1CCC(O)CC1 | inactive |
| CCC(CO)NCCCOc1cccc(C)c1C (centres undefined) | inactive |

system: Mus musculus; experiment: Anticonvulsant activity in mouse assessed as protection against subcutaneous pentylenetetrazol-induced seizures at 100 mg/kg, ip measured after 4 hrs; type: functional, organism-based; settings: not given; outline: as §2

| SMILES | Activity |
| --- | --- |
| Cc1cccc(OCCCNC(C)CO)c1C (centres undefined) | inactive |
| Cc1cccc(OCCNC(C)CO)c1C (centres undefined) | inactive |
| Cc1cccc(C)c1OCCOCCN1CCC(O)CC1 | inactive |
| CCC(CO)NCCCOc1cccc(C)c1C (centres undefined) | inactive |

system: Mus musculus; experiment: Neurotoxicity in mouse at 30 mg/kg, ip after 0.5 hrs by rotarod test; type: toxicity, organism-based; settings: in vivo
Outline: (§3)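 Mice were dosed ip with compound suspended in 0.5% methylcellulose. Rotarod: a 1 in. knurled rod turning at 6 rpm. Neurotoxicity was scored as failure to stay on the rod for at least 1 min in each of three trials. Results are given as the number of animals affected out of the number tested.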

| SMILES | Activity |
| --- | --- |
| Cc1cccc(OCCCNC(C)CO)c1C (centres undefined) | Non-toxic |
| Cc1cccc(OCCNC(C)CO)c1C (centres undefined) | Non-toxic |
| Cc1cccc(C)c1OCCOCCN1CCC(O)CC1 | Non-toxic |
| CCC(CO)NCCCOc1cccc(C)c1C (centres undefined) | Non-toxic |

system: Mus musculus; experiment: Neurotoxicity in mouse at 30 mg/kg, ip after 4 hrs by rotarod test; type: toxicity, organism-based; settings: in vivo; outline: as §3

| SMILES | Activity |
| --- | --- |
| Cc1cccc(OCCCNC(C)CO)c1C (centres undefined) | Non-toxic |
| Cc1cccc(OCCNC(C)CO)c1C (centres undefined) | Non-toxic |
| Cc1cccc(C)c1OCCOCCN1CCC(O)CC1 | Non-toxic |
| CCC(CO)NCCCOc1cccc(C)c1C (centres undefined) | Non-toxic |

system: Mus musculus; experiment: Neurotoxicity in mouse at 100 mg/kg, ip after 0.5 hrs by rotarod test; type: toxicity, organism-based; settings: in vivo; outline: as §3

| SMILES | Activity |
| --- | --- |
| Cc1cccc(OCCCNC(C)CO)c1C (centres undefined) | Toxic |
| CCC(CO)NCCCOc1cccc(C)c1C (centres undefined) | Toxic |

system: Mus musculus; experiment: Neurotoxicity in mouse at 100 mg/kg, ip after 4 hrs by rotarod test; type: toxicity, organism-based; settings: in vivo; outline: as §3

| SMILES | Activity |
| --- | --- |
| Cc1cccc(OCCCNC(C)CO)c1C (centres undefined) | Non-toxic |
| Cc1cccc(OCCNC(C)CO)c1C (centres undefined) | Non-toxic |
| Cc1cccc(C)c1OCCOCCN1CCC(O)CC1 | Non-toxic |
| CCC(CO)NCCCOc1cccc(C)c1C (centres undefined) | Non-toxic |

system: Mus musculus; experiment: Neurotoxicity in mouse at 300 mg/kg, ip after 0.5 hrs by rotarod test; type: toxicity, organism-based; settings: in vivo; outline: as §3

| SMILES | Activity |
| --- | --- |
| Cc1cccc(OCCCNC(C)CO)c1C (centres undefined) | Toxic |
| Cc1cccc(OCCNC(C)CO)c1C (centres undefined) | Toxic |
| Cc1cccc(C)c1OCCOCCN1CCC(O)CC1 | Toxic |
| CCC(CO)NCCCOc1cccc(C)c1C (centres undefined) | Toxic |

system: Vibrio harveyi; experiment: Mutagenicity in Vibrio harveyi BB7 assessed as number of colonies after 48 hrs (reference value: 13 to 14 no_unit); type: ADME, organism-based; settings: in vivo
Outline: (§4)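 Vibrio harveyi mutagenicity test: test compound was added to exponentially growing cultures (A600 = 0.1, 30 °C) and grown to OD600 0.3–0.4. Then 5 × 10^6 cells were plated on BOSS agar with neomycin (final 100 µg/mL) and incubated 48 h at 30 °C. Neomycin-resistant colonies were counted. Triplicate; controls were water, DMSO and NQNO 40 ng/mL.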

| SMILES | Activity |
| --- | --- |
| Cc1cccc(OCCOCCN[C@H]2CC[C@H](O)CC2)c1C | 22 |
| Cc1cccc(C)c1OCCOCCN1CCC(O)CC1 | 22 |
| Cc1ccc(OCCN[C@H](C)CO)c(C)c1 | 22 |

system: Vibrio harveyi; experiment: Mutagenicity in Vibrio harveyi BB7X assessed as number of colonies after 48 hrs (reference value: 15 to 16 no_unit); type: ADME, organism-based; settings: in vivo; outline: as §4

| SMILES | Activity |
| --- | --- |
| Cc1cccc(OCCOCCN[C@H]2CC[C@H](O)CC2)c1C | 27 |
| Cc1cccc(C)c1OCCOCCN1CCC(O)CC1 | 16 |
| Cc1ccc(OCCN[C@H](C)CO)c(C)c1 | 17 |

system: Vibrio harveyi; experiment: Mutagenicity in Vibrio harveyi BB7M assessed as number of colonies after 48 hrs (reference value: 13 to 14 no_unit); type: ADME, organism-based; settings: in vivo; outline: as §4

| SMILES | Activity |
| --- | --- |
| Cc1cccc(OCCOCCN[C@H]2CC[C@H](O)CC2)c1C | 25 |
| Cc1cccc(C)c1OCCOCCN1CCC(O)CC1 | 18 |
| Cc1ccc(OCCN[C@H](C)CO)c(C)c1 | 26 |

system: Vibrio harveyi; experiment: Mutagenicity in Vibrio harveyi BB7XM assessed as number of colonies after 48 hrs (reference value: 14 no_unit); type: ADME, organism-based; settings: in vivo; outline: as §4

| SMILES | Activity |
| --- | --- |
| Cc1cccc(OCCOCCN[C@H]2CC[C@H](O)CC2)c1C | 20 |
| Cc1cccc(C)c1OCCOCCN1CCC(O)CC1 | 26 |
| Cc1ccc(OCCN[C@H](C)CO)c(C)c1 | 23 |

system: Vibrio harveyi; experiment: Antimutagenic activity against Vibrio harveyi BB7 assessed as inhibition of NQNO-induced mutagenicity after 48 hrs; type: functional; settings: not given
Outline: (§5)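 V. harveyi cultures grown exponentially to A600 0.1 at 30 °C, exposed to test compound for 15 min, then to NQNO, and grown on to A600 0.3–0.4. 5 × 10⁶ cells plated on BOSS agar with neomycin (100, final). Neomycin-resistant colonies counted after 48 h at 30 °C. Result given as % inhibition of NQNO mutagenicity; three independent repeats.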

| SMILES | inhibition (INH) |
| --- | --- |
| Cc1cccc(C)c1OCCOCCN1CCC(O)CC1 | 84% |

system: Vibrio harveyi; experiment: Antimutagenic activity against Vibrio harveyi BB7X assessed as inhibition of NQNO-induced mutagenicity after 48 hrs; type: functional; settings: not given; outline: as §5

| SMILES | inhibition (INH) |
| --- | --- |
| Cc1cccc(C)c1OCCOCCN1CCC(O)CC1 | 12% |

system: Vibrio harveyi; experiment: Antimutagenic activity against Vibrio harveyi BB7M assessed as inhibition of NQNO-induced mutagenicity after 48 hrs; type: functional; settings: not given; outline: as §5

| SMILES | inhibition (INH) |
| --- | --- |
| Cc1cccc(C)c1OCCOCCN1CCC(O)CC1 | 34% |

system: Vibrio harveyi; experiment: Antimutagenic activity against Vibrio harveyi BB7XM assessed as inhibition of NQNO-induced mutagenicity after 48 hrs; type: functional; settings: not given; outline: as §5

| SMILES | inhibition (INH) |
| --- | --- |
| Cc1cccc(C)c1OCCOCCN1CCC(O)CC1 | 26% |
